Measured values as given in article PMC6172068 (Cancer Science, 2018).

Assay: Safety and tolerability
Assay type: in vivo, Japanese patients
Outline: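 In this open-label study, once-daily oral dosing escalated 20–300 mg/d by Bayesian continual reassessment. DLTs were judged from Cycles 0 and 1, and MTD/RD came from the posterior mean DLT rate plus investigator assessment. Treatment-emergent AEs were graded by NCI-CTCAE v4.0 for seriousness, duration and relatedness. The safety analysis set comprised all patients given ≥1 dose.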

CCc1nc(C(N)=O)c(Nc2ccc(N3CCC(N4CCN(C)CC4)CC3)c(OC)c2)nc1NC1CCOCC1 [gilteritinib]
3 (12.5%) n (%): Cough (Grade 1-2, N = 24) | Pleural effusion (Grade 1-2, N = 24) | Rash (Grade 1-2, N = 24) | Somnolence (Grade 1-2, N = 24)
5 (55.6%) n (%): Serious AEs (200 mg (n = 9))
7 (77.8%) n (%): Grade ≥3 AEs (200 mg (n = 9))
4 (44.4%) n (%): Drug-related grade ≥3 AEs (200 mg (n = 9))
2 (8.3%) n (%): Dysesthesia (Grade 1-2, N = 24) | Dysgeusia (Grade 1-2, N = 24) | Elevated ALT (Grade 1-2, N = 24) | Elevated AST (Grade 1-2, N = 24) | Epistaxis (Grade 1-2, N = 24) | Febrile neutropenia (Grade 1-2, N = 24) | Hematoma (Grade 1-2, N = 24) | Hypokalemia (Grade 1-2, N = 24) | Hypotension (Grade 1-2, N = 24) | Hypoxia (Grade 1-2, N = 24) | Insomnia (Grade 1-2, N = 24)
1 (4.2%) n (%): Bone pain (Grade 1-2, N = 24) | Disseminated intravascular coagulation (Grade 1-2, N = 24) | ECG prolonged QT interval (Grade 1-2, N = 24) | Increased amylase (Grade 1-2, N = 24) | Lung infection (Grade 1-2, N = 24) | Pneumonia (Grade 1-2, N = 24) | Sepsis (Grade 1-2, N = 24)
2 (22.2%) n (%): AEs leading to discontinuation of the study drug (200 mg (n = 9)) | Drug-related serious AEs (200 mg (n = 9))
8.3%: patients with a dose decrease (2 patients)
29.2%: patients with dose interruptions (7 patients)
9 (100%) n (%): Any AE (200 mg (n = 9)) | Drug-related AE (200 mg (n = 9))
4 (16.7%) n (%): Constipation (Grade 1-2, N = 24) | Corneal erosion (Grade 1-2, N = 24) | Headache (Grade 1-2, N = 24) | Nausea (Grade 1-2, N = 24)
1 n: DLT: grade 3 tumor lysis syndrome (120 mg/d) | AE resulting in permanent discontinuation: elevated blood creatine phosphokinase (200 mg/d) | AE resulting in permanent discontinuation: delirium (200 mg/d, not considered drug-related) | AE resulting in permanent discontinuation: elevated lactate dehydrogenase (300 mg/d) | AE resulting in permanent discontinuation: pneumonia (300 mg/d)
5 (20.8%) n (%): Hypertension (Grade 1-2, N = 24) | Renal impairment (Grade 1-2, N = 24)
7 (29.2%) n (%): Elevated blood lactate dehydrogenase (Grade 1-2, N = 24) | Pyrexia (Grade 1-2, N = 24)
9 (37.5%) n (%): Elevated liver enzymes (ALT, AST, and alkaline phosphatase) (Grade 1-2, N = 24)
0 n (%): Deaths (200 mg (n = 9)) | Serious AE: Acute cholangitis (200 mg (n = 9)) | Serious AE: Bronchopneumonia (200 mg (n = 9)) | Serious AE: Device-related infection (200 mg (n = 9)) | Serious AE: Edema (200 mg (n = 9)) | Serious AE: Pneumonia (200 mg (n = 9)) | Serious AE: Sepsis (200 mg (n = 9)) | Deaths (300 mg (n = 2)) | Drug-related serious AEs (300 mg (n = 2)) | Serious AE: Acute cholangitis (300 mg (n = 2)) | Serious AE: Bronchopneumonia (300 mg (n = 2)) | Serious AE: Bronchopulmonary aspergillosis (300 mg (n = 2)) | Serious AE: Cardiomyopathy (300 mg (n = 2)) | Serious AE: Device-related infection (300 mg (n = 2)) | Serious AE: Edema (300 mg (n = 2)) | Serious AE: Febrile neutropenia (300 mg (n = 2)) | Serious AE: Increased level of fibrin degradation products (300 mg (n = 2)) | Serious AE: Pneumonia (300 mg (n = 2)) | Serious AE: Sepsis (300 mg (n = 2)) | Serious AE: Subdural hematoma (300 mg (n = 2)) | Serious AEs (300 mg (n = 2)) | Anemia (Grade 1-2, N = 24)
2 n: DLTs: grade 3 elevated blood lactate dehydrogenase, amylase, blood creatine phosphokinase levels, and syncope (300 mg/d)
2 (100%) n (%): AEs leading to discontinuation of the study drug (300 mg (n = 2)) | Any AE (300 mg (n = 2)) | Drug-related AE (300 mg (n = 2)) | Drug-related AEs leading to discontinuation of the study drug (300 mg (n = 2)) | Drug-related grade ≥3 AEs (300 mg (n = 2)) | Grade ≥3 AEs (300 mg (n = 2))
6 (25%) n (%): Diarrhea (Grade 1-2, N = 24) | Elevated blood creatine phosphokinase (Grade 1-2, N = 24)
1 (11.1%) n (%): Drug-related AEs leading to discontinuation of the study drug (200 mg (n = 9)) | Serious AE: Bronchopulmonary aspergillosis (200 mg (n = 9)) | Serious AE: Cardiomyopathy (200 mg (n = 9)) | Serious AE: Febrile neutropenia (200 mg (n = 9)) | Serious AE: Increased level of fibrin degradation products (200 mg (n = 9)) | Serious AE: Subdural hematoma (200 mg (n = 9))
